Screening results as filed in PubChem.
Shown are actives, neighbours in structure and some others; about 7.9% of the full set was active somewhere.
RORA act = RORA (human) activation | P35398 | CHO-K1 Gal4-RORA LBD luciferase reporter, luminescence; percent increase over mock-subtracted basal signal | activation, % at 10 µM | actives 1.5% (n = 65,000) | AID 560;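 active means activation above the mean of all tested compounds plus 3 SD, cut at about 49% in these data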;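 further: 0% = DMSO-treated RORA cells and 100% = added signal equal to DMSO minus mock-transfected cells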
SF-1 act = SF-1 (human) activation; Q13285; CHO-K1 Gal4-SF-1 LBD luciferase reporter; % increase over DMSO SF-1-specific signal; activation, % at 10 µM; actives 1.9% (n = 65,000);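 active means activation above the mean activation of all tested compounds plus 3 SD, cut at about 50% in these data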
Target sequence (Q13285 whole entry, looked up, the tested form may be a part): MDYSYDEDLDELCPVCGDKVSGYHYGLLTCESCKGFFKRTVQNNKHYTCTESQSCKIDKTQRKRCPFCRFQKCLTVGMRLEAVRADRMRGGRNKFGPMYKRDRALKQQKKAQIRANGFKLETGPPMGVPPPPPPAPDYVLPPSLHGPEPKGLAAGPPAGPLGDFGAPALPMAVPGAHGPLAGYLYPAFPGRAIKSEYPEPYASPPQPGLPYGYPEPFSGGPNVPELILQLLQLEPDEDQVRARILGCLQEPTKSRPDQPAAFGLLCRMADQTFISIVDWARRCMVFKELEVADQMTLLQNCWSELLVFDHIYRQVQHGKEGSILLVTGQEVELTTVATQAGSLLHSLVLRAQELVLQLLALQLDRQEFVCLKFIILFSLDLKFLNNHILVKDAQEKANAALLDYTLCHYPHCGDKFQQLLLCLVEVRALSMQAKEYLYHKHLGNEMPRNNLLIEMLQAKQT
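Material: Transient Gal4-SF-1 LBD reporter, CHO-K1 | Input: 4,000 cells/well | Dosing: One dose, 10 µM compound, 1% DMSO | Incubation: 20 h compound treatment, 37 °C | Detection: SteadyLite luciferase luminescence | Evaluation: Percent activation relative to DMSO median and mock-transfected background | Benchmarks: DMSO-treated SF-1-transfected cells as negative, DMSO-treated mock-transfected cells lacking SF-1 as background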
D1 allo mod = D1 dopamine receptor (human) allosteric modulation; P21728; HEK293 D1, CRE-luciferase, dopamine EC30 potentiation; actives deviate in either direction; B-score at 10 µM; actives 5.9% (n = 58,000);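 active means luminescence count or its row- and column-corrected plate score outside the 99.7% band of the plate's sample wells, on either side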
JNK3 inh = blocks human JNK3 kinase activity; purified JNK3 kinase activity, HTS; AID 746; P53779; inhibition, % at 8 µM; actives 0.61% (n = 60,000); in the data active means inhibition above about 17%;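 further: 0% = DMSO and 100% = reference inhibitor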
HEK293 NFkB inh = inhibitors of the PMA/ionomycin-induced NF-kB reporter in HEK293 cells | HEK-293 NF-kB luciferase reporter, luminescence | inhibition, % at 3 µM | actives 0.21% (n = 62,000);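 active means inhibition above the mean of all tested compounds plus 3 SD, cut at about 40% in these data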;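 further: 0% = stimulated DMSO wells and 100% = 10 µM reference inhibitor 5653914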
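Reagent: PMA plus ionomycin mix as NF-kB-activating stimulus. Assay system: NF-kB luciferase reporter HEK-293 cells. Technique: luminescence from luciferase substrate reagent. Incubation: 1 h compound pre-incubation, 16 h PMA/ionomycin at 37 °C. Benchmarks: DMSO only as uninhibited control, 10 µM reference inhibitor as full inhibition. Repeats: tested once.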
D1 mod confirm = D1 receptor (human) allosteric modulation, confirmed | actives 88% (n = 2,200) | luminescence at 10 µM | HEK293 D1 CRE-luciferase, dopamine EC30 potentiation; hits give high values | shares compounds with D1 allo mod;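 active means luminescence in either of two replicates above the same-plate mean plus 3 SD of the low-dose dopamine control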
D1 no dopamine = D1 (human) signaling in absence of dopamine. shares compounds with D1 allo mod. HEK293 D1 CRE-luciferase, luminescence, no dopamine; hits give high values. luminescence at 10 µM. actives 0.8% (n = 1,900). AID 646; in the data active means luminescence above about 3900
Isoprot counter = counter-screen for D1 modulators: isoproterenol response in HEK293 cells; shares compounds with D1 allo mod; HEK293 D1 CRE-luciferase, isoproterenol EC30 counter-screen; calls only at 10 µM; actives 63% (n = 2,200); AID 647;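 active means luminescence in either replicate above plate mean of wells with a partly effective reference agonist dose plus 3 SD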;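 further: isoproterenol raises cAMP through native beta-adrenoceptor Gs so signal bypasses D1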
* hit, by the source's call; i = inactive; nt = not tested or not shown; + = active, no number.

SMILES | RORA act | SF-1 act | D1 allo mod | JNK3 inh | HEK293 NFkB inh | D1 mod confirm | D1 no dopamine | Isoprot counter
CCOc1ccc2nc(SCc3ccc(C(=O)OC)o3)[nH]c2c1 | -23 | -19 | 2.3 | nt | 8 | nt | nt | nt
CCCc1nnc(NC(=O)C2CCCO2)s1 (stereo not given) | 23 | 32 | -0.62 | 0 | 4 | nt | nt | nt
O=C(Nc1ccc2c(c1)OCO2)c1cccc2c1C(=O)N(Cc1cccnc1)C2 | -4 | -19 | 3.7 | 3 | 15 | nt | nt | nt
CCCn1c2ccccc2c2nnc(SCC(=O)OCC)nc21 | -16 | 9 | 4.4 | nt | 3 | nt | nt | nt
CN(C)CCCN1C(=O)c2oc3ccc(F)cc3c(=O)c2C1c1cccnc1 (stereo not given) | 8 | 0 | -0.53 | -8 | 8 | nt | nt | nt
O=C(CCC(=O)Nc1nnc(C2CCCCC2)s1)NCc1cccs1 | -3 | 5 | 3.8* | 3 | 16 | 5740 | 1656 | i
COc1cccc(-c2nc(-c3ccccc3)no2)c1 | 14 | -9 | 0.56 | 0 | -38 | nt | nt | nt
COc1ccc(OC)c(/C=N/c2oc(-c3ccco3)c(-c3ccco3)c2C#N)c1 | -23 | -5 | 9.5* | 0 | 17 | 16404* | 1712 | i
CC(=O)Nc1c(C(=O)N2CCN(c3ncccn3)CC2)cnn1-c1ccccc1Cl | 4 | -7 | -0.025 | 2 | 3 | nt | nt | nt
COc1ccc(CNC(=O)Nc2ccc(OC)cc2)cc1 | 0 | 23 | -0.12 | -3 | 7 | nt | nt | nt
Cc1ccccc1-c1nc(CN2CCC(C(=O)NCCCN3CC(C)CC(C)C3)CC2)c(C)o1 (stereo not given) | 4 | 1 | -1.1 | 0 | 10 | nt | nt | nt
O=C(CSc1nnc(CNc2ccc(Cl)cc2)o1)Nc1nc2c(s1)CCCC2 | -15 | 5 | -0.68 | 1 | 3 | nt | nt | nt
CCOC(=O)c1sc(C)c2c1NC1(CCCCC1)NC2=O | -1 | -2 | 6.2* | 10 | 23 | 14036* | nt | +
O=C1c2ccccc2S(=O)(=O)N1Cc1nc2ccccc2s1 | -54 | -43 | nt | 1 | 24 | nt | nt | nt
CCc1ccc2oc(=O)cc(CN3CCC(C)CC3)c2c1 | 26 | -16 | 5.9* | 3 | 9 | 10276* | 1600 | +
CC1CCCCN1C(=O)CSc1nc(C2CC2)nc2c1cnn2-c1ccccc1 (stereo not given) | -4 | -19 | 4* | nt | 13 | 7396* | 1340 | i
CCn1c(SCC(=O)Nc2nc(C)c(C(=O)OC)s2)nnc1C(C)C | -12 | -7 | -0.94 | -6 | 1 | nt | nt | nt
CC(C)Oc1ccccc1C1CC(=O)Nc2cc3c(cc21)OCCO3 (stereo not given) | -28 | -39 | 2.3* | 2 | 16 | 10132* | 1612 | i
Nc1nc(-c2ccc(Cl)cc2)cc(C(F)(F)F)n1 | -7 | 7 | 19* | 6 | 24 | 19568* | 1592 | +
COc1ncnc2c1oc1nc(C(C)C)c3c(c12)CC(C)(C)OC3 | 4 | 17 | 8.7* | -12 | 18 | 20880* | 1744 | +
CCOc1ccccc1NC(=O)CN(C)S(=O)(=O)c1cccc2nsnc12 | -4 | -8 | 4.7* | 0 | 5 | 6432* | 1328 | i
CCOC(=O)c1c(C)c(C(=O)NCc2ccc3c(c2)OCO3)c(C)n1C | -6 | 11 | 4.3* | -7 | 12 | 5908* | 1544 | i
Cc1oc(-c2ccccc2F)nc1CS(=O)(=O)CC(=O)NCc1ccco1 | 27 | -12 | 0.82 | 3 | -5 | nt | nt | nt
COc1ccc(-c2cc(-c3ccccc3O)[nH]n2)cc1OC | -9 | 23 | 3.4* | 5 | -2 | 8764* | 1644 | +
O=C(NCc1cccnc1)c1ccc2c(c1)OCO2 | -12 | -9 | -0.39 | nt | 19 | nt | nt | nt
SMILES | RORA act | SF-1 act | D1 allo mod | JNK3 inh | HEK293 NFkB inh | D1 mod confirm | D1 no dopamine | Isoprot counter
CC(=O)Nc1ccc(S(=O)(=O)N(C)CC(=O)NC2=NCCS2)cc1 | 23 | 3 | -1.5 | 3 | 14 | nt | nt | nt
N#CCCn1c2ccccc2c2nc3ccccc3nc21 | 15 | 21 | 14* | 2 | 11 | 19256* | 1672 | +
CC1CCCCN1C(=O)C12CCC(C)(/C(=N/O)C1)C2(C)C (stereo not given) | 4 | 2 | nt | 7 | nt | nt | nt | nt
COc1ccc(-c2nn3c(-c4ccco4)nnc3s2)cc1OC | -11 | -19 | 16* | 1 | 11 | 18008* | nt | +
Cc1cc(C)n(-c2nnc3n2N=C(c2c[nH]c4ccccc24)CS3)n1 | 1 | 31 | 9.8* | 6 | 6 | 10564* | 1848 | +
CC1CCc2c(sc3ncnc(NCCN4CCOCC4)c23)C1 (stereo not given) | 13 | 5 | nt | 0 | -2 | nt | nt | nt
c1ccc(Cc2nn3c(COc4ccccc4)nnc3s2)cc1 | 3 | -14 | 9.1* | -4 | 7 | 17316* | 1624 | +
CCCC(=O)Nc1ccc(NC(=O)C2CC2)cn1 | -13 | 2 | 5.3* | -6 | -5 | 5976* | 1712 | i
CCC1(C)Cc2c(C#N)c(N)sc(=S)c2CO1 (stereo not given) | -17 | -5 | 20* | -5 | nt | 18368* | 1660 | +
COc1cc2c(cc1OC)CN(S(=O)(=O)c1ccc3c(c1)OCCO3)CC2 | 2 | -3 | 5.3* | -1 | 6 | 15328* | 1404 | +
O=S(=O)(Nc1cccc(-c2nc3cccnc3s2)c1)c1ccc2c(c1)OCCO2 | -7 | 18 | 4.6* | 0 | 16 | 8604* | 1424 | i
O=c1oc2ccccc2c2c1ncn2C1CCCCC1 | 6 | -6 | 7.4* | -4 | 17 | 20596* | 1756 | +
CCCCNC(=O)c1cc(-c2ccc(OC)c(OC)c2)on1 | 1 | 0 | 3.4* | 3 | 3 | 9084* | 1608 | i
Cc1nc(-c2ccc(S(=O)(=O)N3CCCCCC3)cc2)cs1 | 23 | 9 | 2.7* | -2 | -17 | 8332* | 1844 | i
O=C(Nc1ccc(F)cc1F)NC1CC(=O)N(Cc2ccccc2)C1 (stereo not given) | -10 | -9 | -0.28 | -4 | 16 | nt | nt | nt
Cc1noc(C)c1CSc1nnc(-c2cc(Cl)ccc2Cl)n1N | 0 | -8 | 9.5* | nt | 7 | 25992* | 1756 | +
